Article PMC2962933 (Biochemistry, 2010)
Read-outs that look alike come from different tables or passages of the source.

Columns and labels:
[1] = system: TcK431A mutant of Tc-SAHH; experiment: cofactor content of isolated and reconstituted mutant enzyme; assay type: binding, Trypanosoma cruzi
Outline: (§1)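 Apo-enzyme preparation: mutants expressed in E. coli were precipitated three times with 80% (v/v) acid ammonium sulfate plus 2–5 mM DTT (pH 2.92, 3.12, then 7.2). Pellets were redissolved in 50 mM phosphate pH 7.2 with 1 mM EDTA. Apo protein (10 mg/mL) was incubated with 1 mM NAD+ or NADH for 12 h at 4 °C, then purified by Superdex 200 gel filtration.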

[2] = system: TcY435A mutant of Tc-SAHH; experiment: as above; assay type: binding, Trypanosoma cruzi
Outline: as §1

[3] = molecular target: T1, HsY430A mutant of Hs-SAHH (Homo sapiens, UniProt P23526, Y430A); experiment: cofactor content of isolated and reconstituted mutant enzyme; assay type: binding
T1 sequence (P23526 1-432 Y430A): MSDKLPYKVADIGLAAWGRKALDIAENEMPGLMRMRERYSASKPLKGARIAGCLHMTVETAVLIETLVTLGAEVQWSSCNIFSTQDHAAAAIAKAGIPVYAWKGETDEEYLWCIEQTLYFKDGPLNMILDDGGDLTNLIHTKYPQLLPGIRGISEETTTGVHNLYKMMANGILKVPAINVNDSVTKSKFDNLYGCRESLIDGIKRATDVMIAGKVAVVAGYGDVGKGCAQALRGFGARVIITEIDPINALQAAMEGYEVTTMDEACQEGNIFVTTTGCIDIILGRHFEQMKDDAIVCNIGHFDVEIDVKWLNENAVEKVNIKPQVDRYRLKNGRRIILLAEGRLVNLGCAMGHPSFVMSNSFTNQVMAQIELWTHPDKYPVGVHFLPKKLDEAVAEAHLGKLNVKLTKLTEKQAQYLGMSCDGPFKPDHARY

Tc-SAHH [4] = conditions: cited from earlier work
Hs-SAHH [5] = conditions: cited from earlier work
Tc-SAHH [6] = conditions: 23 °C, pH 7.4, cited from earlier work
[7] = molecular target: T1, HsY430A mutant of Hs-SAHH; experiment: association kinetics of NAD^+ with apo-enzyme; assay type: binding
[8] = molecular target: T1, HsY430A mutant of Hs-SAHH; experiment: dissociation of NAD^+; assay type: binding
[9] = system: TcY435A mutant of Tc-SAHH; experiment: dissociation of NAD^+; assay type: binding, Trypanosoma cruzi
[10] = molecular target: TcY435A mutant of Tc-SAHH; experiment: association kinetics of NAD^+ with apo-enzyme; assay type: binding, Trypanosoma cruzi; conditions: 23 °C, pH 7.4
Hs-SAHH [11] = conditions: 23 °C, pH 7.4, cited from earlier work
[12] = molecular target: K431A mutant of Trypanosoma cruzi S-adenosylhomocysteine hydrolase (TcK431A) (Trypanosoma cruzi); experiment: SEC
[13] = molecular target: Y435A mutant of Trypanosoma cruzi S-adenosylhomocysteine hydrolase (TcY435A) (Trypanosoma cruzi); experiment: SEC
SEC = molecular target: the molecule itself; experiment: SEC
[14] = enzyme as isolated from the expression system, fluorescence
[15] = Table 2 (23 °C, pH 7.4), value is 10^6 x koff
[16] = binding to non-functional sites of apo-SAHH
[17] = read-out: Kf, binding to fully functional sites of holo-SAHH
[18] = read-out: Ko, binding to fully functional sites of apo-SAHH
[19] = enzyme as isolated from the expression system, HPLC

With NC(=O)C1=CN([C@@H]2O[C@H](COP(=O)(O)OP(=O)(O)OC[C@H]3O[C@@H](n4cnc5c(N)ncnc54)[C@H](O)[C@@H]3O)[C@@H](O)[C@H]2O)C=CC1 [NADH, β-nicotinamide adenine dinucleotide, reduced form] the “occupancy after reconstitution of apo-enzyme with NADH” value (“occupancy … with NADH” below) ([1]; attempted reconstitution) was “no detectable occupancy”, the “active-site occupancy by NADH” value [1, 14] was 1.30 ± 0.03% and the “occupancy … with NADH” value ([2]; attempted reconstitution) was “no detectable occupancy”. The “active-site occupancy by NADH” value [2, 14] was 90 ± 1%, the “occupancy … with NADH” value ([3]; 1 mM NADH, 12 h, 4 °C, fluorescence) was 94 ± 1% and the “active-site occupancy by NADH” value [3, 14] was 86 ± 5%.

For NC(=O)C1=CN([C@@H]2O[C@H](COP(=O)(O)OP(=O)(O)OC[C@H]3O[C@@H](n4cnc5c(N)ncnc54)[C@H](O)[C@@H]3O)[C@@H](O)[C@H]2O)C=CC1 [NAD^+, β-nicotinamide adenine dinucleotide], the koff (Tc-SAHH [4]; 24 °C, pH 7.4, wild-type enzyme) is given as 1.1 ± 0.2 × 10^−4 s^−1, the “10^6koff” value (Tc-SAHH [4]; [15]) is given as 110 ± 20 s^−1 and the koff (Hs-SAHH [5]; 30 °C, pH 7.4, wild-type enzyme) is given as 1.9 ± 0.3 × 10^−5 s^−1. The “10^6koff” value (Hs-SAHH [5]; [15]) was 19 ± 3 s^−1, the Ka (Tc-SAHH [6]; [16]) was 3.8 ± 0.6 µM and the “Kd, koff/(ka/Ka)” value (Tc-SAHH [6]) was 0.069 ± 0.018 µM. The “10^−3kon” value (Tc-SAHH [6]; value is 10^−3 x kon) was 0.68 ± 0.02 M^−1s^−1, the Kd (Tc-SAHH [6]; read-out: Kd, koff/kon) was 0.161 ± 0.03 µM and the Kd (Tc-SAHH [6]; [17]) was 1.8 ± 0.4 µM. The Kd (Tc-SAHH [6]; [18]) was 38 ± 9 µM, the “Kd, koff/(ka/Ka)” value ([7]; 23 °C, pH 7.4) was 0.75 ± 0.095 µM and the Ka ([7]; 23 °C, pH 7.4, binding to non-functional sites of apo-SAHH) was 17 ± 2 µM. For the same molecule, the “n (Hill coefficient for Ko)” value ([7]; 23 °C, pH 7.4, fast-binding sites) was 0.9 ± 0.1, the “10^−3kon” value ([7]; 23 °C, pH 7.4, value is 10^−3 x kon) was 0.54 ± 0.04 M^−1s^−1 and the “decrease of the on-rate, mutant vs wild type” value ([7]; HsY430A vs Hs-SAHH) was 4 fold. For the same molecule, the Kd ([7]; read-out: Kd, koff/kon, 23 °C, pH 7.4) was 0.784 ± 0.064 µM, the Kd ([7]; read-out: Kf, 23 °C, pH 7.4, binding to fully functional sites of holo-SAHH) was 2 ± 0.3 µM and the Kd ([7]; read-out: Ko, 23 °C, pH 7.4, binding to fully functional sites of apo-SAHH) was 432 ± 93 µM. For the same molecule, the koff ([8]; 30 °C, pH 7.4) was 4.2 ± 0.1 × 10^−4 s^−1, the “10^6koff” value [8, 15] was 420 ± 10 s^−1 and the “occupancy after reconstitution of apo-enzyme with NAD^+” value ([1]; attempted reconstitution) was “no detectable occupancy”. For the same molecule, the “occupancy after reconstitution of apo-enzyme with NAD^+” value ([2]; attempted reconstitution) was “no detectable occupancy”, the “active-site occupancy by NAD^+” value [2, 19] was 18 ± 1% and the koff ([9]; 24 °C, pH 7.4) was 2.8 ± 0.2 × 10^−2 s^−1. The “10^3koff” value ([9]; Table 2 (23 °C, pH 7.4), value is 10^3 x koff) was 28 ± 2 s^−1, the “active-site occupancy by NAD^+” value [3, 19] was 30 ± 5% and the “Kd, koff/(ka/Ka)” value [10] was 1000 ± 300 µM. The kon [10] was 18 ± 2 M⁻¹ s⁻¹, the ka/Ka ([10]; binding and transformation of apo-sites to holo-sites) was 29 ± 9 M⁻¹ s⁻¹ and the Ka [10, 16] was 0.39 ± 0.04 mM. For the same molecule, the ka ([10]; transformation of non-functional apo-sites to functional holo-sites) was 11 ± 0.4 s⁻¹, the Kd ([10]; read-out: Kd, koff/kon) was 1600 ± 200 µM and the Kd [10, 17] was 200 ± 30 µM. For the same molecule, the Kd [10, 18] was 2600 ± 1000 µM, the Ka (Hs-SAHH [11]; [16]) was 19 ± 8 µM and the “Kd, koff/(ka/Ka)” value (Hs-SAHH [11]) was 0.007 ± 0.003 µM. The “10^−3kon” value (Hs-SAHH [11]; value is 10^−3 x kon) was 1.9 ± 0.04 M^−1s^−1, the Kd (Hs-SAHH [11]; read-out: Kd, koff/kon) was 0.01 ± 0.002 µM and the Kd (Hs-SAHH [11]; [17]) was 1.4 ± 0.3 µM. For the same molecule, the Kd (Hs-SAHH [11]; [18]) was 33 ± 4 µM.

For “K431A mutant of Trypanosoma cruzi S-adenosylhomocysteine hydrolase (TcK431A) (enzyme)”, the stoichiometry N [12] was 4.

Molecule “Y435A mutant of Trypanosoma cruzi S-adenosylhomocysteine hydrolase (TcY435A) (enzyme)” has a stoichiometry N [13] of 4.

B1: Y430A mutant of human S-adenosylhomocysteine hydrolase (HsY430A) (enzyme)
chain: T1 sequence (P23526 1-432 Y430A)
With B1 the “stoichiometry N” value (SEC) was 4.
